Experimental data: ChEMBL document CHEMBL3098087, “Synthesis and evaluation of (-)- and (+)-[¹¹C]galanthamine as PET tracers for cerebral acetylcholinesterase imaging” (Bioorg Med Chem, 2014); call rule not given here

Tests used:
Striatum [1] = test: Drug uptake in Wistar rat striatum at 10 mM after 30 mins by autoradiography analysis counting in presence of donepezil; type: ADME, tissue-based; conditions: 0.5 h, 10000 µM
Striatum [2] = test: Drug uptake in Wistar rat striatum at 2.2 […]/200 uL after 30 mins by autoradiography analysis; type: ADME, tissue-based; conditions: in vitro, 0.5 h
Outline: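 Coronal brain sections (20 µm) from male Wistar rats were thaw-mounted on silane-coated slides. Sections were incubated with tracer in binding buffer for 30 min at 4°C, then washed with ice-cold buffer and water. They were exposed to imaging plates for 6 h alongside calibrated 11C standards.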

Cerebellum = test: Biodistribution in ddY mouse cerebellum at 3.7 MBq, iv after 30 mins by gamma counting; type: ADME, organism-based; conditions: in vivo, 0.5 h
Outline: (§1)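 ddY male mice, seven weeks old, 20–25 g, received 3.7 MBq of tracer. Five animals per time point, up to 60 min, were killed by exsanguination. Blood and brain, or striatum and cerebellum, were excised, weighed and gamma-counted. Uptake is expressed as %ID/g of tissue.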

Striatum [3] = test: Biodistribution in ddY mouse striatum at 3.7 MBq, iv after 30 mins by gamma counting; type: ADME, organism-based; conditions: in vivo, 0.5 h; outline: as §1
Brain [4] = test: Biodistribution in ddY mouse brain at 3.7 MBq, iv after 10 mins by gamma counting; type: ADME, organism-based; conditions: in vivo; outline: as §1
Brain [5] = test: Biodistribution in ddY mouse brain at 74 MBq, iv after 10 to 30 mins by PET analysis; conditions: in vivo
Striatum [6] = test: Biodistribution in ddY mouse striatum at 3.7 MBq, iv by gamma counting in presence of donepezil; conditions: in vivo

Compound	Drug uptake (Striatum [1])	Drug uptake (Striatum [2])	Drug uptake (Cerebellum) [% ID/g]	Drug uptake (Striatum [3]) [% ID/g]	Drug uptake (Brain [4]) [% ID/g]	Drug uptake (Brain [5])	Drug uptake (Striatum [6]) [% ID/g]
COc1ccc2c3c1O[C@H]1C[C@@H](O)C=C[C@@]31CCN([11CH3])C2	Not Active	Active	1.7	2.1	2.1	Active	1.3
COc1ccc2c3c1O[C@@H]1C[C@H](O)C=C[C@]31CCN([11CH3])C2			1.5	1.5	2.1		
